Bioassay records from PubChem BioAssay.
IMP-1 inhibitor = IMP-1 metallo-beta-lactamase inhibitors, primary screen, biochemical, epi-absorbance readout, Pseudomonas aeruginosa enzyme; inhibition, % at 5.6 µM; 290,000 compounds, 0.45% hits; metallo-beta-lactamase IMP-1 (Pseudomonas aeruginosa); purified IMP-1, nitrocefin hydrolysis, epi-absorbance fluorescence; AID 1556, 2009;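 active = inhibition above the mean plus 3 SD of all compounds in the same screening run, cut at about 4.5% in these data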
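Test system: recombinant IMP-1 enzyme, purified / Medium: HEPES buffer pH 7.1 with ZnSO4 and Brij 35 / Doses: single dose, 5.6 µM / Times: 25 °C, 15 min preincubation, 25 min reaction / Detection: Epi-absorbance via hydrolysed-nitrocefin quenching of white-plate fluorescence, 480/530 nm, EDTA stop / Evaluation: percent inhibition from optical density relative to buffer-blank wells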
CHT allo act = CHT positive allosteric modulators, primary screen, cell-based, membrane potential dye, choline EC20. High affinity choline transporter 1 (Homo sapiens), Q9GZV3. CHT-expressing cells; active compounds read high; LV-AA mutant CHT in HEK293 cells. B-score at 10 µM. 310,000 compounds, 0.49% hits;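 active = initial fluorescence not abnormally high and integrated response B-score, plate-corrected, over 3 SD above library mean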
ANO1 block = TMEM16A chloride channel inhibitors, primary screen, cell-based, HTS | Anoctamin-1 (Mus musculus), Q8BHY3 | HEK293 TMEM16A/YFP iodide influx fluorescence, ionomycin | normalized B-score (activity score, 25-100; higher = stronger inhibition) at 10 µM | 310,000 compounds, 1.2% hits | AID 588511, 2011;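 active = ratio plate-corrected score three or more library SD toward inhibition, starting fluorescence score within five deviations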;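 also: score derived from kinetic fluorescence span divided by baseline fluorescence per well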
Target sequence (Q8BHY3 whole entry, looked up): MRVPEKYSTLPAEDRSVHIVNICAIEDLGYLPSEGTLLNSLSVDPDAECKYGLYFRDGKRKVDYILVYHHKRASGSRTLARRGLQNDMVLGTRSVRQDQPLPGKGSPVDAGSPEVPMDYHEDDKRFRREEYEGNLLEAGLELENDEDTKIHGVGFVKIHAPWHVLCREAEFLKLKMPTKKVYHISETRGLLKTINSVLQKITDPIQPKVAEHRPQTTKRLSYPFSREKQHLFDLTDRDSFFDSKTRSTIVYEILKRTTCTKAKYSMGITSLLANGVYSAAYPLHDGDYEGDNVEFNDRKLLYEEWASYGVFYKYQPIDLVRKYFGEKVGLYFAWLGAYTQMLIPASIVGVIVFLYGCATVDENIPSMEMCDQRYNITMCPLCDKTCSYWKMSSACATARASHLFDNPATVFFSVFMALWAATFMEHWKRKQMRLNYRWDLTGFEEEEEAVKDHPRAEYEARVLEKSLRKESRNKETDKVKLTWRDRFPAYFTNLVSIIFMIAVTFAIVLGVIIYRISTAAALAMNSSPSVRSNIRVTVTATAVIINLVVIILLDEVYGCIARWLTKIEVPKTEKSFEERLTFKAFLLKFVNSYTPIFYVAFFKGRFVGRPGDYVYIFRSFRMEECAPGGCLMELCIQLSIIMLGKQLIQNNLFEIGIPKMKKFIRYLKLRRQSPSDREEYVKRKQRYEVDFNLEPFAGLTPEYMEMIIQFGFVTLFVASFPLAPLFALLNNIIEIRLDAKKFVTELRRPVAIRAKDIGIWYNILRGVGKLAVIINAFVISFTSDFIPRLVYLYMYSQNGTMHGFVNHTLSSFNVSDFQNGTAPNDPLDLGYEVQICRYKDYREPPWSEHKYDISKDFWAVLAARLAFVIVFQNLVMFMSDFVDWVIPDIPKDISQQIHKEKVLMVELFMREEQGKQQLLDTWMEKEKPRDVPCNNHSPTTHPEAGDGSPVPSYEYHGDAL
ANO1 activ = TMEM16A chloride channel activators or potentiators, primary screen, cell-based, HTS; Anoctamin-1 (Mus musculus), Q8BHY3; HEK293 TMEM16A/YFP-H148Q/I152L, iodide quench fluorescence; active compounds read low; B-score at 10 µM; 340,000 compounds, 0.3% hits;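 active = fluorescence-ratio B-score plate-corrected deviation score at least 3 library SD below zero, with starting fluorescence score within 5 deviations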;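 also: channel opened by trigger with iodide after compound preincubation; score built on the fluorescence ratio of max minus min over baseline; more negative score means more quench and so TMEM16A activation or potentiation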
CHT inh = inhibitors of human choline transporter CHT; CHT-expressing cells, membrane potential dye, choline response; active compounds read low; B-score at 10 µM; 310,000 compounds, 0.86% hits; AID 488975, 2010;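 active = B-score over 3 SD under the library average, and starting fluorescence ratio not unusually high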;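 also: choline stimulus applied at its EC90 after an EC20 pre-addition; B-score computed on integrated fluorescence ratio after choline addition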
VIM-2 inhibitor = VIM-2 metallo-beta-lactamase inhibitors, primary screen, biochemical, epi-absorbance readout, Pseudomonas aeruginosa enzyme. purified VIM-2, nitrocefin hydrolysis, epi-absorbance fluorescence. inhibition, % at 5.6 µM. 290,000 compounds, 0.89% hits. AID 1527, 2009;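 active = inhibition above the mean of all tested compounds plus 3 SD, cutoff set per screening run, cut at about 7.5% in these data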;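 also: red hydrolysis product quenches plate fluorescence so inhibitors raise well fluorescence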
CHT act confirm = CHT activators, confirmation, cell-based, membrane potential dye, duplicate | CHT-expressing cells, membrane potential dye fluorescence (FDSS); % of choline EC20–EC90 response window; HEK293 expressing CHT LV-AA mutant; choline added at its EC20 | AID 504833, 2011 | activation, % at 10 µM | shares compounds with CHT allo act | 2,500 compounds, 91% hits;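 active = primary screen active, with duplicate mean activation above negative control mean plus 3 SD, cut at about 11% in these data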
HEK293 MP dye = membrane potential response in parental HEK293 cells, counter-screen for CHT activator project, cell-based, membrane potential dye; membrane potential dye fluorescence (FDSS); measured after EC20 choline addition; 2,500 compounds, 62% hits; shares compounds with CHT allo act; ratio readout change at 10 µM, hits read low; AID 623908, 2012;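 active = duplicate-averaged ratio beyond 3 SD from buffer wells, up or down, though filed actives are nearly all decreases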
Of the large screens only hits and unclear results are named; the others gave an inactive call (follow-up assays come after a bar, where shown). The list is not random: actives were taken first. Their share in the collection is about 3.4%.

O=C(Cc1cccs1)N(Cc1ccco1)C1(C(=O)NC2CCCC2)CCCCC1	CHT allo act 10 | CHT act confirm 41 | HEK293 MP dye inactive
CN=Cc1c(NC)nc2c(C)cccn2c1=O	CHT allo act 9.27 | CHT act confirm 43.2 | HEK293 MP dye -27.5
COc1ccc(CC(=O)NCc2ccc(Cl)cc2)cc1S(=O)(=O)N1CCOCC1	none (no result: IMP-1 inhibitor, CHT allo act, ANO1 block, CHT inh, VIM-2 inhibitor)
Cc1c2c(n3c(nc4ccccc43)c1C#N)N(CCN(C)C)CC2	CHT allo act 7.1, VIM-2 inhibitor 11 | CHT act confirm 42 | HEK293 MP dye -70
Cc1cccc(NC(=S)N/N=C/c2cccc(O)c2)c1C	none
N#Cc1c2c(c(NCCN3CCOCC3)n3c1nc1ccccc13)CCCC2	none
COC(=O)CCCC1=CC2=C(c3ccccc3)C(=O)C(C)(OC(=O)C3CCCC3)C(=O)C2=CN1C1CC1 (configuration not stated)	CHT allo act 10 (no result: IMP-1 inhibitor, VIM-2 inhibitor) | CHT act confirm inactive | HEK293 MP dye inactive
Clc1nssc1=Nc1ccccc1	none (no result: CHT allo act, ANO1 block, CHT inh)
O=C(NN=C1CCCC1)c1ccccc1OCc1ccc(Cl)cc1	CHT allo act 10 | CHT act confirm 13 | HEK293 MP dye inactive
CCC[C@H]1COCCS(=O)(=O)N1Cc1ccccc1F	none | CHT act confirm inactive | HEK293 MP dye inactive
CCOC(=O)N/N=C/c1ccc(OCCSc2ccc(Cl)cc2)c(OC)c1	none
CCOc1ccc(NC(=O)Nc2cc(C(=O)O)ccc2N2CC3CC(C2)c2cccc(=O)n2C3)cc1 (configuration not stated)	none
CCCCCCCn1c2c(c(=N)c3ccccc31)CCC2	CHT allo act 17, ANO1 block 100, ANO1 activ -5.1 | CHT act confirm 75 | HEK293 MP dye -43
c1ccc(C[n+]2csc3ccccc32)cc1	none
CCc1cc(=O)oc2c(C)c(OC(C)C(=O)N3CCC[C@@H]3C(=O)O)ccc12 (some centres not stated)	none
Cc1ccc(-c2nc3ncccn3c2Nc2ccccc2C)o1	none | CHT act confirm 40 | HEK293 MP dye -43
COC(=O)CNC(c1ccccc1)c1cc(C)ccc1NC(=O)c1cccc(Cl)c1 (configuration not stated)	CHT allo act 6.9 | CHT act confirm 43 | HEK293 MP dye inactive
CCOC(=O)Cn1c2c(c(=N)c3c1CCC3)CCCC2	none | CHT act confirm 42 | HEK293 MP dye -34
CCCn1c2c(c(=N)c3c1CCC3)CCCC2	CHT allo act 7.9 | CHT act confirm 50 | HEK293 MP dye -72
CCc1ccc(OCC(=O)Nc2ccncc2)cc1	none
CC1CC(C)CN(C(=O)c2ccc(S(=O)(=O)N3CCCC3)cc2)C1 (configuration not stated)	none
COc1ccccc1NC(=O)CC(c1ccc(F)cc1)c1ccco1 (configuration not stated)	none | CHT act confirm 24 | HEK293 MP dye inactive
O=C(CN1C(=O)CCC1=O)Nc1nc(-c2nc3ccccc3s2)cs1	none | CHT act confirm 18 | HEK293 MP dye inactive
COC(=O)c1ccc(OCCN2C3=NCCN3c3ccccc32)cc1	none | CHT act confirm 17 | HEK293 MP dye -40
Cc1cc(=O)n2c3ccccc3n(CC(O)CN3CCCC3)c2c1C#N (configuration not stated)	CHT allo act 6.9 | CHT act confirm 52 | HEK293 MP dye -46
O=C(O)C1NCCc2ccccc21 (configuration not stated)	none | CHT act confirm inactive | HEK293 MP dye inactive
NC1CCN(c2nc3c(cc2F)c(=O)c(C(=O)O)cn3-c2ccc(F)cc2F)C1 (configuration not stated)	none (no result: IMP-1 inhibitor, VIM-2 inhibitor)
NC1CCN(c2c(F)cc3c(=O)c(C(=O)O)cn(C4CC4)c3c2Cl)C1 (configuration not stated)	none | CHT act confirm 18 | HEK293 MP dye -48
Cc1c(O)ccc2c(CN(C)Cc3ccccc3)cc(=O)oc12	none
COc1ccccc1NC(=S)N1CCC(C(=O)c2ccc(F)cc2)CC1	none
O=S(Cc1ccccc1)CC(O)(c1ccc(Cl)cc1)c1ccc(Cl)cc1 (configuration not stated)	none
CCCCn1c(SCC(=O)c2c(N)n(C3CC3)c(=O)[nH]c2=O)nc2cc(S(N)(=O)=O)ccc21	none (no result: IMP-1 inhibitor, CHT allo act, ANO1 block, CHT inh, VIM-2 inhibitor)
CCOc1cc(NC(=O)c2ccco2)c(OCC)cc1NC(=O)c1ccco1	CHT allo act 11 | CHT act confirm 21 | HEK293 MP dye inactive
CC(=O)N1CCN(C(=O)c2ccc(Cl)c(S(=O)(=O)N3CCCCCC3)c2)CC1	none (no result: IMP-1 inhibitor, CHT allo act, ANO1 block, CHT inh, VIM-2 inhibitor)
CCCC(C(=O)NC1CCCCC1)N(Cc1ccco1)C(=O)CNS(=O)(=O)c1ccccc1 (configuration not stated)	CHT allo act 8.4 | CHT act confirm 33 | HEK293 MP dye inactive
CCOc1ccc2[nH]c(C)c(CN3CCCCC3)c(=O)c2c1	CHT allo act 7.6 | CHT act confirm 47 | HEK293 MP dye -34
CN1CCN(CCCN2c3ccccc3Sc3ccc(S(=O)(=O)N(C)C)cc32)CC1	none (no result: IMP-1 inhibitor, VIM-2 inhibitor) | CHT act confirm 16 | HEK293 MP dye -30
COc1ccc(-c2ccc(/C=C3\C(=O)N(c4ccccc4)N=C3c3ccccc3)o2)c([N+](=O)[O-])c1	none
O=C(COC(=O)C1CCN(c2ccc(C(F)(F)F)cn2)CC1)NC1CCCCC1	none (no result: IMP-1 inhibitor, VIM-2 inhibitor) | CHT act confirm inactive | HEK293 MP dye inactive
C/C(=N\NC(=O)COc1ccc(C(C)(C)C)cc1)c1ccc(-n2ccnc2)cc1	none
COc1ccccc1CN(C(=O)Cc1cccs1)C(C(=O)NC1CCCC1)c1ccncc1 (configuration not stated)	none | CHT act confirm inactive | HEK293 MP dye inactive
CCOC(=O)[C@H]1[C@H]2COc3cc(OC)ccc3[C@@H]2N2C(=O)c3cc(OC)c(OC)cc3NC(=O)[C@@]12C	none (no result: IMP-1 inhibitor, VIM-2 inhibitor)
CCOc1ccccc1CNC(=O)CCC(=O)N1Cc2ccccc2Oc2ncccc21	none
Cc1cnc(CN(C)C(=O)CC2C(=O)NCCN2CCCc2ccccc2)[nH]1 (configuration not stated)	none
CCCCN(C)CCNC(=O)c1nn(-c2ccc(OC)cc2)c(=O)c2c1c1ccccc1n2C	VIM-2 inhibitor 8.3 | CHT act confirm 29 | HEK293 MP dye -31
